Assay results pooled from the literature.
Protocols differ between the studies behind these lines.
CDK6 with cyclin D1: Cyclin-dependent kinase 6, with cyclin D1 (CDK6, Homo sapiens, UniProt Q00534)
CDK6 with cyclin D3: Cyclin-dependent kinase 6, with cyclin D3 (CDK6, Homo sapiens, UniProt Q00534)

O=C(Nc1cnn(-c2csc(C(=O)NC3COC3)c2)c1)Nc1ccccc1Cl  remaining activity (CDK6 with cyclin D1; enzyme activity; inhibitor; 5 µM): 95.4%
CNC(=O)c1cc(Oc2ccc(NC(=O)Nc3ccc(Cl)c(C(F)(F)F)c3)cc2)ccn1  inhibition (CDK6 with cyclin D3; enzyme activity; inhibitor; 0.3 µM): -11%
CCN(CC)c1ccc(C2=NNC(=O)CC2C)cc1[N+](=O)[O-] (centres unmarked)  remaining activity (CDK6 with cyclin D3; enzyme activity; inhibitor; 10 µM): 90%
Cc1ccc(NC(=O)c2ccc(C)c(C(F)(F)F)c2)cc1C#Cc1nn(C2CCC(O)CC2)c2ncnc(N)c12 (centres unmarked)  remaining signal (CDK6 with cyclin D3; cell-free assay; 10 µM): 120%
N#CCCc1ccc2c(c1)-c1[nH]c3ccc([N+](=O)[O-])cc3c1CC(=O)N2  remaining signal (CDK6 with cyclin D1; cell-free assay; 0.5 µM): 6.79%
Cc1cnc(NC2CCOCC2)nc1-n1cnc(C(=O)NC(CN)c2cc(F)cc(Cl)c2)c1 (centres unmarked)  remaining activity (CDK6 with cyclin D3; enzyme activity; inhibitor; radiometric; 1 µM): 31%
CC(C)(C)c1nc(-c2cccc(NS(=O)(=O)c3c(F)cccc3F)c2F)c(-c2ccnc(N)n2)s1  remaining activity (CDK6 with cyclin D3; enzyme activity; inhibitor; radiometric; 1 µM): 74%
CC(C)(O)[C@H]1CC[C@H](Nc2ccc3ncc(-c4cccc(C(F)(F)F)c4)n3n2)CC1  remaining activity (CDK6 with cyclin D1; enzyme activity; inhibitor; 1 µM): 101%
O=C1NC(=O)c2cc(Nc3ccc(F)cc3)c(Nc3ccc(F)cc3)cc21  remaining signal (CDK6 with cyclin D3; cell-free assay; 0.5 µM): 89.9%
Cc1ccc(Nc2nccc(N(C)c3ccc4c(C)n(C)nc4c3)n2)cc1S(N)(=O)=O  inhibition (CDK6 with cyclin D3; enzyme activity; inhibitor; 10 µM): 38%
CC(C)(C)c1nc2c(s1)c1nc(N)ncc1c1ccc(NS(=O)(=O)c3c(F)cccc3F)c(F)c12  remaining activity (CDK6 with cyclin D1; enzyme activity; inhibitor; radiometric; 1 µM): 113%
Cn1cnc(Br)c1C1=CN(c2ncnc3[nH]cnc23)CCS1  inhibition (Cyclin-dependent kinase 6 (CDK6, Homo sapiens, UniProt Q00534); enzyme activity; inhibitor; radiometric; 2 µM): 40.4%
CCCOc1ccc(OC)c(F)c1C(=O)c1ccc(C(=O)N[C@@H]2CNC[C@H]2NC(=O)c2ccc3[nH]ncc3c2)cc1  remaining activity (CDK6 with cyclin D3; enzyme activity; inhibitor; 10 µM): 83%
O=C(Nc1cnn(-c2csc(C(=O)NC3COC3)c2)c1)Nc1c(F)cccc1Cl  remaining activity (CDK6 with cyclin D1; enzyme activity; inhibitor; 5 µM): 105%
Cc1cc(NC(=O)c2cccc3cc(-c4cccc5[nH]nc(N)c45)ccc23)ccc1F  activity vs control (CDK6 with cyclin D3; enzyme activity; inhibitor; 0.1 µM): 94%
CCN(CC)CCNC(=O)c1c(C)[nH]c(/C=C2\C(=O)Nc3ccc(F)cc32)c1C  inhibition (CDK6 with cyclin D3; enzyme activity; inhibitor; 0.3 µM): 13%
O=C1Nc2ccc(Cl)cc2C1=Cc1cc(Cl)c(O)c(Cl)c1  remaining signal (CDK6 with cyclin D3; cell-free assay; 0.5 µM): 94.1%
